Like-named read-outs stand apart in the source and are kept apart here. Values belong to the compound of their own block, whether it stands above or below them.
Columns and labels:
[1] = tested on: ADP-induced platelet aggregation; assay: ADP-induced whole-blood platelet aggregation, Multiplate impedance aggregometer; type: in vivo, human
Summary of the method: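 Caucasian patients from central Poland undergoing coronary or peripheral interventions received the test drug orally, fasting, 75 mg daily for 7 days beforehand. Blood was drawn 2–3 h post-dose into hirudin tubes, diluted 1:1 with 0.9 % NaCl, and stirred 3 min at 37 °C. ADP was added at 6.4 μmol/L, and impedance was recorded for 6 min. Aggregation was expressed as AUC (AU·min).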

[2] = cited from earlier work
[3] = type: in vivo, human; conditions: for AUC(0-inf) / AUC(0-t) / Vd/F / half-life: human, po; for Plasma concentration at 6 h after clopidogrel administration: most subjects, LLOQ 0.25 ng/mL
[4] = cited from earlier work; remark: listed apart in the source
[5] = clopidogrel 75 mg maintenance dose, 6.4 μmol/L ADP
[6] = clopidogrel 75 mg, single subject
[7] = patients, oral clopidogrel 75 mg for 7 days, plasma
[8] = patients, single oral clopidogrel 300 mg loading dose, plasma
[9] = patients, single oral clopidogrel 300 mg, plasma
[10] = patients, oral clopidogrel 75 mg, plasma
[11] = healthy volunteers, clopidogrel 75 mg, ref 10
[12] = clopidogrel 75 mg, diabetes mellitus no (n = 19)
[13] = clopidogrel 75 mg, diabetes mellitus yes (n = 11)
[14] = clopidogrel 75 mg, proton-pump inhibitors no (n = 15)
[15] = clopidogrel 75 mg, proton-pump inhibitors yes (n = 13)

AUC(0-inf) ([3]; plasma, 75 mg): 6.29 ± 4.11 ng·h/mL | AUC(0-t) ([3]; plasma, 75 mg): 5.07 ± 3.8 ng·h/mL | Vd/F ([3]; plasma, 75 mg): 39200 ± 33500 L | half-life ([3]; plasma, 75 mg): 1.71 ± 1.28 h | AUC(0-inf) ([3]; plasma, 300 mg): 21.8 ± 13.3 ng·h/mL | AUC(0-t) ([3]; plasma, 300 mg): 20.8 ± 13.3 ng·h/mL | Vd/F ([3]; plasma, 300 mg): 45500 ± 19200 L | half-life ([3]; plasma, 300 mg): 1.99 ± 0.44 h | CL/F (mean ± SD) ([3]; patients, oral clopidogrel 75 mg): 18.96 ± 15.89 ×10^3 L/h | C max (mean ± SD) [3, 7]: 2.04 ± 2.0 ng/mL | CL/F (mean ± SD) ([3]; patients, single oral clopidogrel 300 mg): 16.98 ± 10.41 ×10^3 L/h | C max (mean ± SD) [3, 8]: 4.51 ± 3.42 ng/mL | t max (mean ± SD) [3, 9]: 1.17 ± 0.76 h
Compound: COC(=O)[C@H](c1ccccc1Cl)N1CCc2sccc2C1 [Clopidogrel, (+)-S clopidogrel bisulfate, reference compound]
Platelet aggregation, mean ± SD [1, 5]: 166 ± 146 AU·min | Platelet aggregation, median [1, 5]: 141 AU·min | Number of patients characterized as non-responders (AUC >468 AU·min) ([1]; clopidogrel 75 mg, 38 patients): two | Number of patients with low platelet aggregation (AUC <100 AU·min) ([1]; clopidogrel 75 mg, 38 patients): 14 patients | Platelet aggregation (AUC), one patient with high H4 concentrations ([1]; clopidogrel 75 mg, single patient later excluded from the correlation): 637 AU·min | Platelet aggregation, one subject with low H4 concentrations [1, 6]: 747 AU·min | C max ([2]; Argentinean subjects, clopidogrel 75 mg): 0.9 ng/mL | C max ([2]; Egyptian healthy volunteers, clopidogrel 75 mg): 4.4 ng/mL | C max ([2]; US healthy volunteers, fasted state, clopidogrel 75 mg): 1.5 ng/mL | C max ([2]; US healthy volunteers, fed state, clopidogrel 75 mg): 2.5 ng/mL | Fraction of the absorbed drug transformed by carboxyl esterases into CLPM [4]: Up to 85%

Exposure to H4 relative to exposure to the H3 isomer ([3]; after clopidogrel 300 mg (n = 3)): two times greater | AUCt (mean ± SD) [3, 12]: 10.46 ± 9.78 ng·h/mL | C max (mean ± SD) [3, 12]: 6.61 ± 6.30 ng/mL | AUCt (mean ± SD) [3, 13]: 11.69 ± 9.63 ng·h/mL | C max (mean ± SD) [3, 13]: 8.04 ± 6.55 ng/mL | AUCt (mean ± SD) [3, 14]: 9.69 ± 9.81 ng·h/mL | C max (mean ± SD) [3, 14]: 5.92 ± 4.53 ng/mL | AUCt (mean ± SD) [3, 15]: 13.10 ± 9.82 ng·h/mL | C max (mean ± SD) [3, 15]: 9.04 ± 8.07 ng/mL | C max, one patient with high platelet aggregation (637 AU·min) ([3]; clopidogrel 75 mg, single patient): 23.3 ng/mL | C max, one subject with high platelet aggregation (747 AU·min) [3, 6]: 2.5 ng/mL | Plasma concentration at 6 h after clopidogrel administration [3]: below the limit of quantification | C max (mean ± SD) [3, 7]: 7.13 ± 6.32 ng/mL | AUCt (mean ± SD) [3, 10]: 11.30 ± 9.58 ng·h/mL | AUC∞ (mean ± SD) [3, 10]: 11.97 ± 9.75 ng·h/mL | t max (mean ± SD) [3, 10]: 1.04 ± 0.53 h | t ½ (mean ± SD) [3, 10]: 0.90 ± 0.86 h | C max (mean ± SD) [3, 8]: 17.92 ± 20.38 ng/mL | AUCt (mean ± SD) [3, 9]: 25.04 ± 27.41 ng·h/mL | AUC∞ (mean ± SD) [3, 9]: 25.69 ± 27.54 ng·h/mL | t max (mean ± SD) [3, 9]: 0.83 ± 0.29 h | t ½ (mean ± SD) [3, 9]: 0.84 ± 0.20 h
Compound: COC(=O)[C@H](c1ccccc1Cl)N1CCC(S)/C(=C\C(=O)O)C1 (some centres unmarked) [H4]
C max [2, 11]: 16.4 ng/mL | C max ([2]; healthy volunteers, clopidogrel 75 mg, ref 32): 11 ng/mL

AUCt (mean ± SD) [3, 12]: 6.71 ± 4.47 ng·h/mL | C max (mean ± SD) [3, 12]: 4.90 ± 4.02 ng/mL | AUCt (mean ± SD) [3, 13]: 7.88 ± 9.33 ng·h/mL | C max (mean ± SD) [3, 13]: 5.96 ± 7.69 ng/mL | AUCt (mean ± SD) [3, 14]: 7.03 ± 5.52 ng·h/mL | C max (mean ± SD) [3, 14]: 5.00 ± 4.93 ng/mL | AUCt (mean ± SD) [3, 15]: 7.76 ± 8.16 ng·h/mL | C max (mean ± SD) [3, 15]: 5.94 ± 6.63 ng/mL | Plasma concentration at 6 h after clopidogrel administration [3]: below the limit of quantification | C max (mean ± SD) [3, 7]: 5.29 ± 5.54 ng/mL | AUCt (mean ± SD) [3, 10]: 7.37 ± 6.71 ng·h/mL | AUC∞ (mean ± SD) [3, 10]: 7.96 ± 6.85 ng·h/mL | t max (mean ± SD) [3, 10]: 1.08 ± 0.62 h | t ½ (mean ± SD) [3, 10]: 0.78 ± 0.78 h | C max (mean ± SD) [3, 8]: 8.47 ± 1.69 ng/mL | AUCt (mean ± SD) [3, 9]: 11.24 ± 8.31 ng·h/mL | AUC∞ (mean ± SD) [3, 9]: 11.70 ± 8.33 ng·h/mL | t max (mean ± SD) [3, 9]: 0.83 ± 0.29 h | t ½ (mean ± SD) [3, 9]: 0.72 ± 0.18 h
Compound: COC(=O)[C@H](c1ccccc1Cl)N1CC[C@H](S)/C(=C\C(=O)O)C1 [H3]
C max [2, 11]: 17.8 ng/mL

The next lines start with the compound.

Compound: COC(=O)[C@H](c1ccccc1Cl)N1CCC(S)/C(=C\C(=O)O)C1 (some centres unmarked) [CTM]
C max ([2]; healthy control subjects, clopidogrel 600 mg): 14.5 ng/mL | Concentrations in plasma ([2]; method not distinguishing H3 and H4 isomers): > 20 ng/mL | C max ([2]; patients with a history of stent thrombosis, clopidogrel 600 mg): 3.2 ng/mL

Compound: O=C(O)[C@H](c1ccccc1Cl)N1CCc2sccc2C1 [CLPM]
C max in plasma relative to that of the parent drug ([3]; patients, clopidogrel 75 and 300 mg): thousand-fold greater | C max (mean ± SD) [3, 7]: 2,516 ± 1,754 ng/mL | AUCt (mean ± SD) [3, 10]: 11,077 ± 7,768 ng·h/mL | AUC∞ (mean ± SD) [3, 10]: 12,383 ± 8,552 ng·h/mL | t max (mean ± SD) [3, 10]: 1.37 ± 0.74 h | C max (mean ± SD) [3, 8]: 8,464 ± 3,772 ng/mL | AUCt (mean ± SD) [3, 9]: 32,979 ± 12,321 ng·h/mL | AUC∞ (mean ± SD) [3, 9]: 37,249 ± 13,861 ng·h/mL | t max (mean ± SD) [3, 9]: 1.61 ± 1.21 h
